In the RNAGym collection of RNA variant scans (doi:10.1126/science.aae0568):
This sample holds only a part of the variants without activity.

B1: tRNA (parent)
chain: GUUCCGUUGGCGUAAUGGUAACGCGUCUCCCUCCUAAGGAGAAGACUGCGGGUUCGAGUCCCGUACGGAACG

Variants of: B1
Assay: yeast fitness relative to wild type (ratio to wild type); higher = fitter; tRNA-Arg(CCU), competitive growth, 37 C, YPD
Procedure, shortened: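 Variants of the tRNA-Arg(CCU) gene were chemically synthesised with a 3% per-site mutation rate across 69 sites and placed at the native genomic locus in Saccharomyces cerevisiae. Six parallel replicates of the pooled strains were competed in YPD at 37°C for 24 hours, and gene amplicons from the start and end populations were read by 100-nucleotide paired-end sequencing. Darwinian fitness relative to wild type was derived from changes in genotype frequencies. Genotypes required ≥ 100 starting reads, and estimates < 0.5 were set to 0.5.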

| Variant | yeast fitness |
| --- | --- |
| GUUCCGUUGACGUAAUGGUAUCGCGUCUCCCUCCUAAGGAGAAGACUGCGGGAUCGAGUCCCGUACGGAACG [G10A A21U U53A] | 0.521 |
| GUUCCGUUGACGUAAUGGUAUCGCGUCUCCCUCCUAAGGAGAAGACUGCGGGAUCGAGUCCCGUAUGGAACG [G10A A21U U53A C66U] | ≤ 0.5 |
| GUUCCGUUGACGUAAUGGUAACGCGUCUCCCUCCUCAGGAGAAGACUGCGGGUUCGAGUCCCGUACGGAUCG [G10A A36C A70U] | ≤ 0.5 |
| GUUCCGUUGACGUAAUGGUAACGCGUCUCCCUCCUGAGGAGAAGACUGCGGGUUCGAGUGCCGUACGGAACG [G10A A36G C60G] | ≤ 0.5 |
| GUUCCGUUGACGUAAUGGUAACGCGUCUCCCUCCUGAGGAGAAGACUCCGGGUUCGAGUCCCGUACGGAACG [G10A A36G G48C] | 0.691 |
| GUUCCGUUGACGUAAUGGUAACGCGUCUCCCUCCUUAGGAGAGGACUGCGGGUUCGAGUCCCGUAAGGAACG [G10A A36U A43G C66A] | ≤ 0.5 |
| GUUCCGUUGACGUAAUGGUAACGCGUCUCCCUCCUUAAGAGAAGACUGCGGGUUCGAGUCCCGUCCGGAACG [G10A A36U G38A A65C] | ≤ 0.5 |
| GUUCCGUUGACGUAAUGGUAACGCGUCUCCCUCCUACGGAGAAGACUGCGGGUUCGCGUCCCGUACGGAACG [G10A A37C A57C] | ≤ 0.5 |
| GUUCCGUUGACGUAAUGGUAACGCGUCUCCCUCCUAGGGAGAAGACUGGGGGUUCGAGUCCCGUACGGAACG [G10A A37G C49G] | ≤ 0.5 |
| GUUCCGUUGACGUAAUGGUAACGCGUCUCCCUCCUAUGGAGAAGGGUGCGGGUUAGAGUCCCGUACGGAACG [G10A A37U A45G C46G C55A] | ≤ 0.5 |
| GUUCCGUUGACGUAAUGGUAACGCGUCUCCCUCCUAUGGAGAAGACUGCGGGUUCGAGUCGCGUAGGGAACG [G10A A37U C61G C66G] | 0.623 |
| GUUCCGUUGACGUAAUGGUAACGCGUCUCCCUCCUAUGGAGAAGACUGCGGGUUCGAGUCCCGUACCGAACG [G10A A37U G67C] | 0.587 |
| GUUCCGUUGACGUAAUGGUAACGCGUCUCCCUCCUAAGGGGAAGACUGCGGGUUCGAGUCCCGUACGGAACG [G10A A40G] | 0.79 |
| GUUCCGUUGACGUAAUGGUAACGCGUCUCCCUCCUAAGGUGAAGACUGCGGGUUCGAGUCCCGUACGGAACG [G10A A40U] | 0.683 |
| GUUCCGUUGACGUAAUGGUAACGCGUCUCCCUCCUAAGGAGCCGACUGCGGGUUCGAGUCCCGUACGGAACG [G10A A42C A43C] | 0.612 |
| GUUCCGUUGACGUAAUGGUAACGCGUCUCCCUCCUAAGGAGGAGACUGCGGGUUCGAGUCCCGUACGGACCG [G10A A42G A70C] | ≤ 0.5 |
| GUUCCGUUGACGUAAUGGUAACGCGUCUCCCUCCUAAGGAGGAGACUGCCGGUUCGAGUCCCGUACGGAACG [G10A A42G G50C] | ≤ 0.5 |
| GUUCCGUUGACGUAAUGGUAACGCGUCUCCCUCCUAAGGAGACGACUGCGGGUUCGAGUCCCGUGCGGAACG [G10A A43C A65G] | 0.589 |
| GUUCCGUUGACGUAAUGGUAACGCGUCUCCCUCCUAAGGAGAUGACUGCGGGUUCGAGUCCCGUACGGAACG [G10A A43U] | 0.781 |

| Variant | yeast fitness |
| --- | --- |
| GUUCCGUUGACGUAAUGGUAACGCGUCUCCCUCCUAAGGAGAAGCCUGCCCGUUUGAGUCCCGUACGAACCG [G10A A45C G50C G51C C55U G68A A70C] | ≤ 0.5 |
| GUUCCGUUGACGUAAUGGUAACGCGUCUCCCUCCUAAGGAGAAGGGUGCGGGUGCGAGUCCCGUACGGACCG [G10A A45G C46G U54G A70C] | 0.532 |
| GUUCCGUUGACGUAAUGGUAACGCGUCUCCCUCCUAAGGAGAAGGCUGCGGGUUCGAGCCCCGUACGGAACG [G10A A45G U59C] | 0.616 |
| GUUCCGUUGACGUAAUGGUAACGCGUCUCCCUCCUAAGGAGAAGUCUGCGGGUUCGAGUCUCGUACGGAACG [G10A A45U C61U] | 0.536 |
| GUUCCGUUGACGUAAUGGUAACGCGUCUCCCUCCUAAGGAGAAGUCUGCGGGGUCGAGUCCCGUACGGAACG [G10A A45U U53G] | ≤ 0.5 |
| GUUCCGUUGACGUAAUGGUAACGCGUCUCCCUCCUAAGGAGAAGACUGCGGGUUCGCGUCCCGUACGGAACG [G10A A57C] | 0.525 |
| GUUCCGUUGACGUAAUGGUAACGCGUCUCCCUCCUAAGGAGAAGACUGCGGGUUCGCGCCCCGUACGGAACG [G10A A57C U59C] | ≤ 0.5 |
| GUUCCGUUGACGUAAUGGUAACGCGUCUCCCUCCUAAGGAGAAGACUGCGGGUUCGGGUCCGGUAUGGAACG [G10A A57G C62G C66U] | ≤ 0.5 |
| GUUCCGUUGACGUAAUGGUAACGCGUCUCCCUCCUAAGGAGAAGACUGCGGGUUCGAGUCCCGUGCGGAACG [G10A A65G] | 0.627 |
| GUUCCGUUGACGUAAUGGUAACGCGUCUCCCUCCUAAGGAGAAGACUGCGGGUUCGAGUCCCGUACGGAGCG [G10A A70G] | 0.743 |
| GUUCCGUUGAAGUAAUGGUAACGCGUCUCCCUCCUAAGGAGAAGACUGCGGGUUCGAGUCCCGUACGGAACG [G10A C11A] | 0.636 |
| GUUCCGUUGAAGUGGUGGUAACGCGUCUCCCUCCUAAGGAGAAGACUGCGGGUUCGAGUCCCGUACGGAACG [G10A C11A A14G A15G] | ≤ 0.5 |
| GUUCCGUUGAAGUACUGGUAACGAGUCUCCCUCAUAAGGAGAAGAGUGCGGGUUCGAGUCCCGUACGGAACG [G10A C11A A15C C24A C34A C46G] | 0.559 |
| GUUCCGUUGAAGUACUGGUAACGAGUCUCCCUCAUAAGGAGAAGAGUGCGGGUUCGAGUCCCGUACCGAACG [G10A C11A A15C C24A C34A C46G G67C] | ≤ 0.5 |
| GUUCCGUUGAAGUAAUGGUAAUGCGUCUCCCUCGUAAGGAGACGACUCCGGGUUCGAGUCCCGUACGGAACG [G10A C11A C22U C34G A43C G48C] | 0.585 |
| GUUCCGUUGAAGUAAUGGUAACGCGUCUACCUCCUAAGGAGAAGACUGCGGGUUCGAGUCCCGUAUGGAACG [G10A C11A C29A C66U] | ≤ 0.5 |
| GUUCCGUUGAAGUAAUGGUAACGCGUCUCCCUCCUAAGGAGAAGACUGCGGGUUCGAGUACCGUACGGAACG [G10A C11A C60A] | ≤ 0.5 |
| GUUCCGUUGAAGUAAUGGUAACGCGUCUCCCUCCUAAGCAGAACACUGCGGCCUCGAGUCCCGUAGGGAACG [G10A C11A G39C G44C G52C U53C C66G] | ≤ 0.5 |
| GUUCCGUUGAAGUAAGGGUAACGCGUCUCCCUCCUAAGGAGAAGACUGCGGGUUCGAGUCCCGUACGGGACG [G10A C11A U16G A69G] | 0.538 |
